Laboratory results from ChEMBL document CHEMBL4257448, “Deciphering the origins of molecular toxicity of combretastatin A4 and its glycoconjugates: interactions with major drug transporters and their safety profiles in vitro and in vivo” (Medchemcomm, 2017).
Values after ≈ are worked out from the molar mass of the structure shown.

Columns and labels:
HT-29 [1] = assay: […] for human HT-29 cells assessed as reduction in cell viability after 72 hrs by MTT assay; type: functional
How it was run: (§1)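 HT29 cells were cultured in RPMI-1640 with glutamine and 10% FBS, seeded at 2000–7500 cells/well, and exposed for 72 h to drug in DMSO (final DMSO <0.1%). MTT was added at 0.83 mg mL−1 final and incubated overnight, then cells were lysed in SDS/HCl and read at 570 nm. Survival was expressed as percent of drug-free control; five replicate wells.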

HT-29 [2] = assay: Cytotoxicity against human HT-29 cells assessed as reduction in cell viability after 72 hrs by MTT assay; type: functional, cell-based; conditions: HT-29, 72 h; how it was run: as §1
Mus musculus = assay: Ratio of compound MTD to CA4 MTD in ip dosed DBA/2 mouse assessed as reduction in 15% body weight administered as daily dose for 3 days; type: ADME, organism-based; conditions: in vivo, 72 h
[3] = Cytotoxicity against HEK293FT cells expressing GLUT1 assessed as reduction in cell viability up to 20 uM; type: cell-based; conditions: human
[4] = Aqueous solubility of the compound after 1 hrs by HPLC-UV method; type: physicochemical; conditions: deionized water
How it was run: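 Shaken in tubes at 25 °C for 1 h, protected from light, then filtered through 0.2 μm filters; filtrate diluted in deionized water and quantified by reversed-phase HPLC-UV (C18 column, room temperature, methanol/water 70:30 v/v, 1.0 mL min−1).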

[5] = Toxicity in ip dosed DBA/2 mouse assessed as reduction in 15% body weight administered as daily dose for 3 days; type: organism-based; conditions: in vivo
How it was run: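 Adult male DBA/2 mice were dosed i.p. at 10 mL kg−1, with 5 per group. Controls (n = 8) received saline. MTD was the dose allowing 15% median body-weight loss with no toxic deaths or marked change in general signs within 3 days.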

[6] = Ratio of CA4 aqueous solubility to test compound aqueous solubility; type: physicochemical; conditions: buffer
[7] = Cytotoxicity against HEK293FT cells assessed as reduction in cell viability up to 20 uM; type: cell-based; conditions: human

SMILES | Ratio IC50 (HT-29 [1]) | IC50 (HT-29 [2]) [µM] | Ratio (Mus musculus) | Activity [3] | solubility at 1 h [4] [µg/mL] | MTD at 72 h [5] [mg/kg] | Ratio [6] | Activity [7]
COc1ccc(/C=C\c2cc(OC)c(OC)c(OC)c2)cc1O[C@@H]1O[C@H](CO)[C@H](O)[C@H](O)[C@H]1O | 54.61 | 39.3 | 34 | Toxic | 2560 (≈ 5.35 mM) | 550 | 853 | Toxic
COc1ccc(/C=C\c2cc(OC)c(OC)c(OC)c2)cc1O[C@H]1O[C@H](CO)[C@@H](O)[C@H](O)[C@@H]1O | 15.89 | 11.4 | 16 | Toxic | 5890 (≈ 12.3 mM) | 400 | 1963 | Toxic
